Reference: ChEMBL document CHEMBL2384936, “Synthesis and evaluation of antimicrobial activity of hydrazones derived from 3-oxido-1H-imidazole-4-carbohydrazides” (Eur J Med Chem, 2013)
In brackets after ≈: the same amount, converted by molar mass. Activity calls are given as the source filed them. The rule behind the calls is not given here.

Columns and labels:
Escherichia coli [1] = assay: Antibacterial activity against Escherichia coli NCTC 8192 assessed as growth inhibition after 18 hrs by broth microdilution method; type: functional
In short: (§1)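 Frozen stocks (-80 °C, tryptic soy broth with 15% glycerol); S. aureus subcultured on blood agar and identified by catalase, coagulase and clumping factor. Inoculum at 0.5 McFarland. MIC = lowest concentration preventing growth; triplicates, per CLSI.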

Escherichia coli [2] = assay: Bactericidal activity against Escherichia coli NCTC 8192 after 18 hrs by broth microdilution method; type: functional
In short: (§2)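 Broth microdilution, then contents of wells without visible growth plated onto Mueller–Hinton agar and incubated 35 °C for 18 h. Triplicates, per CLSI.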

Staphylococcus aureus [3] = assay: Antibacterial activity against Staphylococcus aureus ATCC 6538 assessed as growth inhibition after 18 hrs by broth microdilution method; type: functional; conditions: ATCC 6538, 18 h
In short: (§3)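 Broth microdilution in Mueller–Hinton broth with 1–600 µg/mL compound added from DMSO stocks. Inoculum adjusted to 0.5 McFarland. Strains stored at -80 °C and subcultured on blood agar before use. Incubation 37 °C for 18 h with OD600 read. MIC taken as the lowest concentration preventing growth, run in triplicate following CLSI. Vancomycin and oxacillin served as controls.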

Staphylococcus aureus [4] = assay: Bactericidal activity against Staphylococcus aureus ATCC 29213 after 18 hrs by broth microdilution method; type: functional; conditions: ATCC 29213, 18 h; in short: as §2
Staphylococcus aureus [5] = assay: Antibacterial activity against Staphylococcus aureus ATCC 29213 assessed as growth inhibition after 18 hrs by broth microdilution method; type: functional; conditions: ATCC 29213, 18 h; in short: as §3
[6] = tested on: Staphylococcus epidermidis; assay: Antibacterial activity against Staphylococcus epidermidis ATCC 12228 assessed as growth inhibition after 18 hrs by broth microdilution method; type: functional; conditions: ATCC 12228, 18 h; in short: as §1
[7] = tested on: Staphylococcus epidermidis; assay: Bactericidal activity against Staphylococcus epidermidis ATCC 12228 after 18 hrs by broth microdilution method; type: functional; conditions: ATCC 12228, 18 h; in short: as §2
Staphylococcus aureus [8] = assay: Bactericidal activity against Staphylococcus aureus ATCC 6538 after 18 hrs by broth microdilution method; type: functional; conditions: ATCC 6538, 18 h; in short: as §2
Pseudomonas aeruginosa = assay: Antibacterial activity against Pseudomonas aeruginosa NCTC 6249 assessed as growth inhibition at 1 to 600 ug/mL after 18 hrs by broth microdilution method; type: functional, organism-based
Enterococcus faecalis = assay: Antibacterial activity against Enterococcus faecalis ATCC 29212 assessed as growth inhibition at 1 to 600 ug/mL after 18 hrs by broth microdilution method; type: functional, organism-based
[9] = tested on: Staphylococcus epidermidis; assay: Antibacterial activity against Staphylococcus epidermidis ATCC 12228 assessed as growth inhibition at 1 to 600 ug/mL after 18 hrs by broth microdilution method; type: functional, organism-based
Staphylococcus aureus [10] = assay: Antibacterial activity against Staphylococcus aureus ATCC 6538 assessed as growth inhibition at 1 to 600 ug/mL after 18 hrs by broth microdilution method; type: functional, organism-based
In short: as §1, with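 “McFarland. DMSO-dissolved compounds 1–600 µg/mL in Mueller–Hinton broth, 37 °C 18 h, OD600 read with and without compound.” for “McFarland.”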

Proteus vulgaris = assay: Antibacterial activity against Proteus vulgaris ATCC 49990 assessed as growth inhibition at 1 to 600 ug/mL after 18 hrs by broth microdilution method; type: functional, organism-based
Proteus mirabilis = assay: Antibacterial activity against Proteus mirabilis ATCC 29906 assessed as growth inhibition at 1 to 600 ug/mL after 18 hrs by broth microdilution method; type: functional
Escherichia coli [11] = assay: Antibacterial activity against Escherichia coli NCTC 8192 assessed as growth inhibition at 1 to 600 ug/mL after 18 hrs by broth microdilution method; type: functional, organism-based
Candida albicans = assay: Antifungal activity against Candida albicans ATCC 10231 assessed as growth inhibition at 1 to 600 ug/mL after 18 hrs by broth microdilution method; type: functional, organism-based
Staphylococcus aureus [12] = assay: Antibacterial activity against Staphylococcus aureus ATCC 29213 assessed as growth inhibition at 1 to 600 ug/mL after 18 hrs by broth microdilution method; type: functional, organism-based
In short: as §1, with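 “McFarland. DMSO-dissolved compounds 1–600 µg/mL in Mueller–Hinton broth, 37 °C 18 h, OD600 read with and without compound.” for “McFarland.”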

Staphylococcus aureus [13] = assay: Bactericidal activity against Staphylococcus aureus isolate C19 derived from naso-pharynx after 18 hrs by broth microdilution method; type: functional; conditions: isolate C19, 18 h; in short: as §2
Staphylococcus aureus [14] = assay: Antibacterial activity against Staphylococcus aureus isolate F1 derived from ulcer and furuncle assessed as growth inhibition after 18 hrs by broth microdilution method; type: functional; conditions: isolate F1, 18 h; in short: as §1
Staphylococcus aureus [15] = assay: Antibacterial activity against Staphylococcus aureus isolate D15 derived from bone assessed as growth inhibition after 18 hrs by broth microdilution method; type: functional; conditions: isolate D15, 18 h; in short: as §1
Staphylococcus aureus [16] = assay: Bactericidal activity against Staphylococcus aureus isolate C8 derived from naso-pharynx after 18 hrs by broth microdilution method; type: functional; conditions: isolate C8, 18 h; in short: as §2
Staphylococcus aureus [17] = assay: Bactericidal activity against Staphylococcus aureus isolate D20 derived from bone after 18 hrs by broth microdilution method; type: functional; conditions: isolate D20, 18 h; in short: as §2
Staphylococcus aureus [18] = assay: Bactericidal activity against Staphylococcus aureus isolate F1 derived from ulcer and furuncle after 18 hrs by broth microdilution method; type: functional; conditions: isolate F1, 18 h; in short: as §2
Staphylococcus aureus [19] = assay: Antibacterial activity against Staphylococcus aureus isolate F12 derived from ulcer and furuncle assessed as growth inhibition after 18 hrs by broth microdilution method; type: functional; conditions: isolate F12, 18 h; in short: as §1
Staphylococcus aureus [20] = assay: Bactericidal activity against Staphylococcus aureus isolate D14 derived from bone after 18 hrs by broth microdilution method; type: functional; conditions: isolate D14, 18 h; in short: as §2
Staphylococcus aureus [21] = assay: Bactericidal activity against Staphylococcus aureus isolate C7 derived from naso-pharynx after 18 hrs by broth microdilution method; type: functional; conditions: isolate C7, 18 h; in short: as §2
Staphylococcus aureus [22] = assay: Antibacterial activity against Staphylococcus aureus isolate C7 derived from naso-pharynx assessed as growth inhibition after 18 hrs by broth microdilution method; type: functional; conditions: isolate C7, 18 h; in short: as §1
Staphylococcus aureus [23] = assay: Bactericidal activity against Staphylococcus aureus isolate D15 derived from bone after 18 hrs by broth microdilution method; type: functional; conditions: isolate D15, 18 h; in short: as §2
Staphylococcus aureus [24] = assay: Bactericidal activity against Staphylococcus aureus isolate D12 derived from ulcer and furuncle after 18 hrs by broth microdilution method; type: functional; conditions: isolate D12, 18 h; in short: as §2
Staphylococcus aureus [25] = assay: Antibacterial activity against Staphylococcus aureus isolate C4 derived from naso-pharynx assessed as growth inhibition after 18 hrs by broth microdilution method; type: functional; conditions: isolate C4, 18 h; in short: as §1
Staphylococcus aureus [26] = assay: Antibacterial activity against Staphylococcus aureus isolate F7 derived from ulcer and furuncle assessed as growth inhibition after 18 hrs by broth microdilution method; type: functional; conditions: isolate F7, 18 h; in short: as §1
Staphylococcus aureus [27] = assay: Antibacterial activity against Staphylococcus aureus isolate D12 derived from ulcer and furuncle assessed as growth inhibition after 18 hrs by broth microdilution method; type: functional; conditions: isolate D12, 18 h; in short: as §1
Staphylococcus aureus [28] = assay: Antibacterial activity against Staphylococcus aureus isolate D17 derived from bone assessed as growth inhibition after 18 hrs by broth microdilution method; type: functional; conditions: isolate D17, 18 h; in short: as §1
Staphylococcus aureus [29] = assay: Antibacterial activity against Staphylococcus aureus isolate C8 derived from naso-pharynx assessed as growth inhibition after 18 hrs by broth microdilution method; type: functional; conditions: isolate C8, 18 h; in short: as §1
Staphylococcus aureus [30] = assay: Bactericidal activity against Staphylococcus aureus isolate F7 derived from ulcer and furuncle after 18 hrs by broth microdilution method; type: functional; conditions: isolate F7, 18 h; in short: as §2
Staphylococcus aureus [31] = assay: Antibacterial activity against Staphylococcus aureus isolate D20 derived from bone assessed as growth inhibition after 18 hrs by broth microdilution method; type: functional; conditions: isolate D20, 18 h; in short: as §1
Staphylococcus aureus [32] = assay: Antibacterial activity against Staphylococcus aureus isolate D14 derived from bone assessed as growth inhibition after 18 hrs by broth microdilution method; type: functional; conditions: isolate D14, 18 h; in short: as §1
Staphylococcus aureus [33] = assay: Bactericidal activity against Staphylococcus aureus isolate F12 derived from ulcer and furuncle after 18 hrs by broth microdilution method; type: functional; conditions: isolate F12, 18 h; in short: as §2
Staphylococcus aureus [34] = assay: Bactericidal activity against Staphylococcus aureus isolate D17 derived from bone after 18 hrs by broth microdilution method; type: functional; conditions: isolate D17, 18 h; in short: as §2
Staphylococcus aureus [35] = assay: Bactericidal activity against Staphylococcus aureus isolate C4 derived from naso-pharynx after 18 hrs by broth microdilution method; type: functional; conditions: isolate C4, 18 h; in short: as §2
Staphylococcus aureus [36] = assay: Antibacterial activity against Staphylococcus aureus isolate C19 derived from naso-pharynx assessed as growth inhibition after 18 hrs by broth microdilution method; type: functional; conditions: isolate C19, 18 h; in short: as §1

O=C(N[C@H](CO)[C@H](O)c1ccc([N+](=O)[O-])cc1)C(Cl)Cl [CHLORAMPHENICOL]
MIC (Escherichia coli [1]; NCTC 8192, 18 h): 0.25 µg/mL (≈ 0.774 µM)
MBC (Escherichia coli [2]; NCTC 8192, 18 h): 0.5 µg/mL (≈ 1.55 µM)
MIC (Staphylococcus aureus [3]): 1 µg/mL (≈ 3.09 µM)
MBC (Staphylococcus aureus [4]): 4 µg/mL (≈ 12.4 µM)
MIC (Staphylococcus aureus [5]): 1 µg/mL (≈ 3.09 µM)
MIC [6]: 0.5 µg/mL (≈ 1.55 µM)
MBC [7]: 2 µg/mL (≈ 6.19 µM)
MBC (Staphylococcus aureus [8]): 4 µg/mL (≈ 12.4 µM)

COc1ccc(/C=N/NC(=O)c2c(C)n(Cc3ccccc3)c[n+]2[O-])cc1
Activity (Pseudomonas aeruginosa): inactive
Activity (Enterococcus faecalis): inactive
Activity [9]: inactive
Activity (Staphylococcus aureus [10]): inactive
Activity (Proteus vulgaris): inactive
Activity (Proteus mirabilis): inactive
Activity (Escherichia coli [11]): inactive
Activity (Candida albicans): inactive
Activity (Staphylococcus aureus [12]): inactive

CN[C@H](CC(C)C)C(=O)N[C@H]1C(=O)N[C@@H](CC(N)=O)C(=O)N[C@H]2C(=O)N[C@H]3C(=O)N[C@H](C(=O)N[C@H](C(=O)O)c4cc(O)cc(O)c4-c4cc3ccc4O)[C@H](O)c3ccc(c(Cl)c3)Oc3cc2cc(c3O[C@@H]2O[C@H](CO)[C@@H](O)[C@H](O)[C@H]2O[C@H]2C[C@](C)(N)[C@H](O)[C@H](C)O2)Oc2ccc(cc2Cl)[C@H]1O [VANCOMYCIN]
MBC (Staphylococcus aureus [13]): 75 µg/mL (≈ 51.8 µM)
MIC (Staphylococcus aureus [14]): 75 µg/mL (≈ 51.8 µM)
MIC (Staphylococcus aureus [15]): 75 µg/mL (≈ 51.8 µM)
MBC (Staphylococcus aureus [16]): 75 µg/mL (≈ 51.8 µM)
MBC (Staphylococcus aureus [17]): 75 µg/mL (≈ 51.8 µM)
MBC (Staphylococcus aureus [18]): 75 µg/mL (≈ 51.8 µM)
MIC (Staphylococcus aureus [19]): 10 µg/mL (≈ 6.9 µM)
MBC (Staphylococcus aureus [20]): 75 µg/mL (≈ 51.8 µM)
MIC (Escherichia coli [1]): inactive
MBC (Staphylococcus aureus [21]): 35 µg/mL (≈ 24.2 µM)
MIC (Staphylococcus aureus [22]): 35 µg/mL (≈ 24.2 µM)
MBC (Staphylococcus aureus [23]): 75 µg/mL (≈ 51.8 µM)
MBC (Staphylococcus aureus [24]): 75 µg/mL (≈ 51.8 µM)
MBC (Escherichia coli [2]): inactive
MIC (Staphylococcus aureus [25]): 10 µg/mL (≈ 6.9 µM)
MIC (Staphylococcus aureus [3]): 1.5 µg/mL (≈ 1.04 µM)
MIC (Staphylococcus aureus [26]): 35 µg/mL (≈ 24.2 µM)
MIC (Staphylococcus aureus [27]): 75 µg/mL (≈ 51.8 µM)
MIC (Staphylococcus aureus [28]): 75 µg/mL (≈ 51.8 µM)
MBC (Staphylococcus aureus [4]): 3 µg/mL (≈ 2.07 µM)
MIC (Staphylococcus aureus [5]): 1.5 µg/mL (≈ 1.04 µM)
MIC [6]: 3 µg/mL (≈ 2.07 µM)
MIC (Staphylococcus aureus [29]): 75 µg/mL (≈ 51.8 µM)
MBC [7]: 3 µg/mL (≈ 2.07 µM)
MBC (Staphylococcus aureus [30]): 35 µg/mL (≈ 24.2 µM)
MIC (Staphylococcus aureus [31]): 75 µg/mL (≈ 51.8 µM)
MIC (Staphylococcus aureus [32]): 75 µg/mL (≈ 51.8 µM)
MBC (Staphylococcus aureus [33]): 10 µg/mL (≈ 6.9 µM)
MBC (Staphylococcus aureus [34]): 75 µg/mL (≈ 51.8 µM)
MBC (Staphylococcus aureus [35]): 10 µg/mL (≈ 6.9 µM)
MBC (Staphylococcus aureus [8]): 1.5 µg/mL (≈ 1.04 µM)
MIC (Staphylococcus aureus [36]): 75 µg/mL (≈ 51.8 µM)
